Measurements taken from ChEMBL document CHEMBL1759867, “Evaluation of dihydropyrimidin-(2H)-one analogues and rhodanine derivatives as tyrosinase inhibitors” (Bioorg Med Chem Lett, 2011).
Calls of active or inactive are those of the source. No cut-off for these calls is given here.

Columns and labels:
Tyrosinase = target: T1, Tyrosinase (Agaricus bisporus, UniProt O42713); assay: Inhibition of diphenolase activity of mushroom tyrosinase preincubated with compound for 10 mins before addition of L-DOPA as substrate by spectrophotometric analysis
T1 sequence (O42713 whole entry): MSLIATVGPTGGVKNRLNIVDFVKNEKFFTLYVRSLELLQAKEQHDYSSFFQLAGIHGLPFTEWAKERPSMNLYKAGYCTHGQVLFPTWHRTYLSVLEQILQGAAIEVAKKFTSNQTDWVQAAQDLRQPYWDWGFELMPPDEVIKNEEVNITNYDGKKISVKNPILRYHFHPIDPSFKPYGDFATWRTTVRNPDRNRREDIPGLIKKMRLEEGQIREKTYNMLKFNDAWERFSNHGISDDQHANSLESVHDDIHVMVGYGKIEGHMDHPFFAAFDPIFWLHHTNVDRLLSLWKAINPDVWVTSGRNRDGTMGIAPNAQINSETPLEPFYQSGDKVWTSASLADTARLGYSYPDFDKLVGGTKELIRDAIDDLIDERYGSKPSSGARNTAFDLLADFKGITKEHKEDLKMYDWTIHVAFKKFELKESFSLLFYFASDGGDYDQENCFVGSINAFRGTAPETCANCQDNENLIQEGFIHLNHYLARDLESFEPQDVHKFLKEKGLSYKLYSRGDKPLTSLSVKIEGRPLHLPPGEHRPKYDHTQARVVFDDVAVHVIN
How it was run: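 Diphenolase activity of mushroom tyrosinase was measured with L-DOPA as substrate at 25 °C. IC50 was taken from logarithmic concentration–inhibition curves of at least eight points, as the mean of three experiments.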

[1] = target: T2, Tyrosinase (Agaricus bisporus) (UniProt O42713); assay: Inhibition of diphenolase activity of mushroom tyrosinase at 50 mM preincubated with compound for 10 mins before addition of L-DOPA as substrate by spectrophotometric analysis
T2 sequence (whole entry): T1 sequence (O42713 whole entry)
How it was run: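 Mushroom tyrosinase diphenolase activity was measured on L-DOPA at 25 °C. Compounds were scored for activity at a single fixed concentration.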

| Compound | IC50 (Tyrosinase) | inhibition [1] |
| --- | --- | --- |
| COc1cc(/C=C2\SC(=S)NC2=O)ccc1O | 11.1 mM | – |
| CCO/N=C(\C)C1=C(C)NC(=O)NC1CC (configuration not stated) | – | inactive |
| O=C1NC(=S)S/C1=C\c1ccccc1O | 9.55 mM | – |
| O=C1NC(=S)S/C1=C\c1ccc(O)cc1 | 10.1 mM | – |
| O=C1NC(=S)S/C1=C\c1ccc(OCCO)cc1 | 0.56 mM | – |
| CCC1NC(=S)NC(C)=C1C(C)=O (configuration not stated) | 10.7 mM | – |
| O=C1NC(=S)S/C1=C\c1ccc(OCCO)c(OCCO)c1 | 5.69 mM | – |

Results, then the compound that gave them:

| IC50 (Tyrosinase) | inhibition [1] | Compound |
| --- | --- | --- |
| 20.1 mM | – | COc1cc(C2NC(=S)NC(C)=C2C(C)=O)ccc1O (configuration not stated) |
| – | inactive | CC(=O)C1=C(C)NC(=O)NC1c1ccccc1O (configuration not stated) |
| – | inactive | CC(=O)C1=C(C)NC(=O)NC1c1ccc(O)cc1 (configuration not stated) |
| 25.1 mM | – | COc1ccc(C2NC(=S)NC(C)=C2C(C)=O)cc1 (configuration not stated) |
| – | inactive | COc1cc(C2NC(=O)NC(C)=C2C(C)=O)ccc1O (configuration not stated) |
| – | inactive | COc1ccc(C2NC(=O)NC(C)=C2C(C)=O)cc1 (configuration not stated) |
| – | inactive | CC(=O)C1=C(C)NC(=O)NC1c1ccccc1 (configuration not stated) |
| – | inactive | CCC1NC(=O)NC(C)=C1C(C)=O (configuration not stated) |
| 16.2 mM | – | CC(=O)C1=C(C)NC(=S)NC1c1ccccc1O (configuration not stated) |
| 12.3 mM | – | CC(=O)C1=C(C)NC(=S)NC1c1ccc(O)cc1 (configuration not stated) |
